Consider 13 molecules from PubChem BioAssay.

Active and inactive are the calls of the source.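 How the source made its calls, unless noted: active means compounds giving at least 50% inhibition in the cell-based MKP-3 phosphatase rescue imaging test; inactive means the rest.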

Experiment [1] can be described thus: inhibitors of TNFa-induced NFkB p65 translocation, primary screen, imaging, HUVEC, MLSMR starter and 10KST1 sets (AID 438;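 active means inhibition above 20% together with a positive visual image hit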;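 further: compound added about 3h40 before a 20 min TNFalpha stimulation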;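 on inhibition: signal is the nuclear over cytoplasmic p65 intensity ratio per well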). Conditions: HUVEC TNFa-induced p65 nuclear translocation; cell count: measured here: nuclei count (cytotoxicity indicator), at 2.08 µM; inhibition: at 2 µM, stronger effect = higher value, 0% TNFa-plus-vehicle, 100% no-TNFa wells.
The nature of experiment [2]: endothelial E-selectin expression blockers – imaging, HUVEC, immunofluorescence, MLSMR starter and 10KST1 sets, primary screen (AID 487;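 active means visually confirmed hit in the image check and inhibition above 20%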;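 on inhibition: signal is fraction of cell area covered by stained E-selectin grains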;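 on nuclei count: 100% = median nuclei count of all wells on the same plate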). Conditions: HUVEC TNFalpha-induced E-selectin immunofluorescence imaging, at 2 µM; inhibition: stronger effect = higher value; nuclei count: measured here: cell number, toxicity.
The nature of experiment [3]: Primary imaging screen for DUSP6 inhibitors that restore phospho-Erk in transfected HeLa cells, chemical complementation (AID 609).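 On inhibition: phospho-Erk level distribution per well compared with pooled transfected vehicle control wells.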 Conditions: HeLa MKP-3 transfected, phospho-Erk imaging KS statistic, at 10 µM, cells stimulated with TPA for 15 min.
The target of experiment [4] is Dual specificity protein phosphatase 6 (Homo sapiens) (UniProt Q16828). Described as above. Conditions: HeLa MKP-3 transfected, phospho-Erk imaging KS statistic; at 10 µM; stronger effect = higher value; cells stimulated with TPA for 15 min.
Sequence of Dual specificity protein phosphatase 6 (Homo sapiens) (Q16828 whole entry, looked up): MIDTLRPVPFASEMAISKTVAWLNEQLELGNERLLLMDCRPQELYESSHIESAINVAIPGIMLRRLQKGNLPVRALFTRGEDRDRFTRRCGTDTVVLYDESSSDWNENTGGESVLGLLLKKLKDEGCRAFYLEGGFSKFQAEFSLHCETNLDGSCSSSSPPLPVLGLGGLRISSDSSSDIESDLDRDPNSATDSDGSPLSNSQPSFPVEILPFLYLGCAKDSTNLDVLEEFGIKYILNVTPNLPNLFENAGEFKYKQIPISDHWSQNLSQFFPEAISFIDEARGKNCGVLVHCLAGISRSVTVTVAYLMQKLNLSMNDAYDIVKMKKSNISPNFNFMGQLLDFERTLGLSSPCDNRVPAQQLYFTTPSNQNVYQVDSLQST
For experiment [5], the target named is Voltage-gated potassium channel subunit beta-2 (Rattus norvegicus) (UniProt P62483). As to the kind of experiment: inhibitors of rat Kvbeta2 reductase activity – biochemical, NADPH fluorescence, primary screen (AID 622;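 active means fluorescence slope higher than the sample average by over 3 SD, cut at about -0.22 in these data, passing the limit was not always enough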;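 further: slope of raw intensity against log time taken from 70 to 1610 s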). Conditions: recombinant KvBeta, 4-cyanobenzaldehyde reduction, at 10 µM, stronger effect = higher value.
Sequence of Voltage-gated potassium channel subunit beta-2 (Rattus norvegicus) (P62483 whole entry, looked up): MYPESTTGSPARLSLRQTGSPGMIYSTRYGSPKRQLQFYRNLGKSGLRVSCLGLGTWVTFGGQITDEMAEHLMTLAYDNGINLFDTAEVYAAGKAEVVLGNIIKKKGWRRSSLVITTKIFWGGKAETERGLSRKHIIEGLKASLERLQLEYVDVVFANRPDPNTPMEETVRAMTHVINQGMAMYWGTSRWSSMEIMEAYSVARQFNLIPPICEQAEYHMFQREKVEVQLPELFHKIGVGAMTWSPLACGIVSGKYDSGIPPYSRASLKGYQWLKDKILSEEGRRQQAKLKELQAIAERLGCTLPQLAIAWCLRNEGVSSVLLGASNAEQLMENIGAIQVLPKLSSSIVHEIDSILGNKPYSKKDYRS
Experiment [6] shares this target. As to the kind of experiment: enhancers of rat Kvbeta2 NADPH turnover – biochemical, NADPH fluorescence, primary screen (AID 623;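 active means NADPH fluorescence slope more negative than the mean of all samples by about 3 SD, 99.7% confidence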;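 further: fluorescence intensity change per second fitted from 20 to 320 s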). Conditions: Recombinant KvBeta, NADPH fluorescence decrease slope, 10 min; at 10 µM; stronger effect = lower value.
Experiment [7] has as its target Muscarinic acetylcholine receptor M4 (Homo sapiens) (UniProt P08173). As to the kind of experiment: M4-linked GIRK flux change, two-sided – cell-based, HEK293 M4/GIRK, thallium flux, BTC-AM, M4 allosteric agonist project, primary screen (AID 625;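 active means fluorescence slope after compound addition differing from the mean of all tested samples at 99.7% confidence, mostly higher but some lower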;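 further: thallium influx through GIRK channels coupled to M4 in HEK293 cells with BTC-AM dye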). Conditions: at 10 µM, actives lie on both sides. In short, it runs like this:
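assay system = HEK293 cells with M4 receptor and GIRK channels | medium = pH 7.3 thallium assay buffer | doses = 10 µM final, single point | timing = cells overnight at 37 °C, BTC-AM loading 1 h, reads 2 min total | signal = BTC-AM fluorescence, 1 Hz kinetic reads | read-out = post-addition slope, 15–24 s, of baseline-normalized fluorescence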

Experiment [8] can be described thus: inhibitors of larval lipid processing in zebrafish, primary screen, whole organism, PED6 fluorescence, gall bladder and intestine (AID 686;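 active means a full or partial loss of lipid-probe fluorescence in the fish gall bladder, intestine or both, judged by eye; inactive means no fluorescence loss, or compound toxic to the fish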;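 further: larvae 5 to 7 days old with five fish per well; signal comes from phospholipase A2 cleavage of quenched PED6 carried via bile; overnight exposure to compound and PED6 before scoring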). Conditions: Zebrafish larvae PED6 lipid processing, fluorescence scoring; screened at 20 µM (by protocol). Summed up: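 Also added: quenched phospholipase substrate PED6, 100 nM final, ingested by larvae; System: zebrafish larvae, 5-7 d; Quantity: 5 larvae per well; Compound: 20 µM single dose; Schedule: overnight compound and PED6 incubation; Read-out: visual per-well fluorescence inhibition score; Measured by: By-eye fluorescence microscopy; Medium: E3.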

Experiment [9] is described as follows: loss of swimming-algae plug formation – whole organism, Chlamydomonas reinhardtii, WT vs cilia-less mutant, absorbance, 96-well, primary screen (AID 463189;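 active means inhibition at or above 50% relative to wild type and mutant plate controls; inactive means inhibition below 50%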;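 further: 0% = wild type cc124 cells in DMSO and 100% = ciliumless bld1 mutant cells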). Conditions: Chlamydomonas reinhardtii gravitaxis, OD600 absorbance, 2 days; at 10 µM; stronger effect = higher value.
[10] abbreviates: measured here: cell density z-score.
Where [11] appears, read: measured here: nuclear c-Myc green intensity z-score.
[12] abbreviates: measured here: nuclear pErk red intensity z-score, stronger effect = higher value.

Sequence of Muscarinic acetylcholine receptor M4 (Homo sapiens) (P08173 whole entry, looked up): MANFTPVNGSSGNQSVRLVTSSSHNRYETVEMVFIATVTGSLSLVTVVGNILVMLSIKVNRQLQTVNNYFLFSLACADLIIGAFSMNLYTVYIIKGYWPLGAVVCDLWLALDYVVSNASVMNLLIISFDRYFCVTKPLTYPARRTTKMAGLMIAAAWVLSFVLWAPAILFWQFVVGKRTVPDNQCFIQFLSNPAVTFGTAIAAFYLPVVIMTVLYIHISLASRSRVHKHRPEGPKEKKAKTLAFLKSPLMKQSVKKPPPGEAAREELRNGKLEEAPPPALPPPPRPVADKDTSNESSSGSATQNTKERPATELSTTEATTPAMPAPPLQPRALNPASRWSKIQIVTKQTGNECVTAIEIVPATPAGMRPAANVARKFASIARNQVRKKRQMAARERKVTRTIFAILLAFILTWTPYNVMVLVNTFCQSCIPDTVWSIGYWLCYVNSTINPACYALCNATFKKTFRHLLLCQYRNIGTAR

As to `Cc1cccc(NC(=O)c2c(C)cc(=O)oc2C)n1`, the cell count in experiment [1] was 522. In addition, the inhibition (commonly the drop in the measured response relative to a control, in per cent) is -1.7% (inactive) in [1], 26.4% (inactive) in experiment [2], 7.93% (inactive) in experiment [4] and -9.96% (inactive) in experiment [9]. The molecule also yielded a nuclei count in experiment [2] of 170%. For the same molecule, the z-score in experiment [3] (setting [10]) was 0.944; in [3] (setting [11]), 0.403; in experiment [3] (setting [12]) it was -0.669. The fluorescence slope was -0.374 (inactive) in experiment [5] and 0.00509 (inactive) in experiment [7]. For the same molecule, the NADPH fluorescence slope in experiment [6] is -3.7e-05 (inactive). Also, the outcome in experiment [8] was inactive.

As for `CCN(CC)CCN1C(=O)C(=O)/C(=C(/O)c2c(C)[nH]c(C(=O)OC)c2C)C1c1ccc(OC)cc1` (centres undefined), the cell count in experiment [1] was 733. Besides, the inhibition in experiment [1] is -1.5% (inactive); in [2] it was -75.7% (inactive); in experiment [4] it was 0.671% (inactive); in [9] it was 18.4% (inactive). This molecule yielded a nuclei count in experiment [2] of 194%. The z-score in [3] (setting [10]) was -0.146; in experiment [3] (setting [11]) it was -0.0149; in experiment [3] (setting [12]), 0.967. The fluorescence slope in experiment [5] is -0.449 (inactive); in experiment [7], 0.00528 (inactive). Also, the NADPH fluorescence slope in [6] was -4e-05 (inactive). For the same molecule, the outcome in experiment [8] was inactive.

Take `N#CCSc1nc2c(c(=O)n1Cc1ccco1)C1(CCCC1)Cc1ccccc1-2`: the cell count in [1] stood at 500. In addition, the inhibition is -2.6% (inactive) in experiment [1], -97.3% (inactive) in [2], 13.9% (inactive) in experiment [4] and -7.4% (inactive) in experiment [9]. In addition, the nuclei count in experiment [2] stood at 150%. Moreover, the figures for the z-score in experiment [3] (setting [10]), in experiment [3] (setting [11]) and in experiment [3] (setting [12]) were 0.3, 0.666 and -0.907, respectively. Besides, the fluorescence slope was -0.397 (inactive) in experiment [5] and 0.00897 (inactive) in experiment [7]. Also, the NADPH fluorescence slope in experiment [6] was -2.2e-05 (inactive). For the same molecule, the outcome in experiment [8] is “active; weak signal in gallbladder and intestine”.

For the molecule `CCc1nc(NCCN2CCOCC2)c(C#N)c2c1CCCC2`, the cell count in experiment [1] was 358. In addition, the inhibition in experiment [1] is -2.8% (inactive); in experiment [2], -19.6% (inactive); in experiment [4] it was 11.4% (inactive); in experiment [9], 30.2% (inactive). Moreover, the nuclei count in experiment [2] was 79.7%. In addition, the figures for the z-score in experiment [3] (setting [10]), in [3] (setting [11]) and in experiment [3] (setting [12]) were -0.865, 0.944 and 0.38, respectively. Further, the results for the fluorescence slope in [5] and in experiment [7] were -0.595 (inactive) and 0.00436 (inactive), respectively. In addition, the NADPH fluorescence slope in experiment [6] was 4.1e-06 (inactive). Moreover, the result in experiment [8] was inactive.

`O=C1CCC(=O)N1c1nc2n(n1)C(c1ccccc1)C=C(c1ccc(Br)cc1)N2` (centres undefined): the cell count in [1] came to 369. For the same molecule, the inhibition in experiment [1] is 3% (inactive); in experiment [2] it was -50% (inactive); in experiment [4] it was 3.56% (inactive); in experiment [9], 17.5% (inactive). In addition, the nuclei count in [2] stood at 71.6%. The z-score was 0.246 in experiment [3] (setting [10]), -0.538 in [3] (setting [11]) and -1.14 in experiment [3] (setting [12]). The fluorescence slope in experiment [5] was -0.374 (inactive); in [7], 0.0047 (inactive). For the same molecule, the NADPH fluorescence slope in experiment [6] is -9.5e-05 (inactive). Besides, in experiment [8], the outcome was inactive.

On to `CCOC(=O)C1=C(N)n2c(s/c(=C\c3cccnc3)c2=O)=C(C(=O)OC)C1c1cccnc1` (centres undefined), for which the cell count in experiment [1] was 326. The inhibition in experiment [1] was -14.1% (inactive); in experiment [2] it was -129% (inactive); in experiment [4] it was -2.59% (inactive); in experiment [9], -3.27% (inactive). The nuclei count in experiment [2] is 110%. In addition, the z-score in [3] (setting [10]) is -0.584; in experiment [3] (setting [11]), 1.82; in [3] (setting [12]), -0.0878. The fluorescence slope in experiment [5] is -0.501 (inactive); in experiment [7], 0.00354 (inactive). The NADPH fluorescence slope in [6] was 1.7e-05 (inactive). In experiment [8], the result was inactive.

Turning to `Cc1cc(=O)oc(C)c1C(=O)Nc1ccc2nsnc2c1`, the cell count in [1] worked out at 517. Further, the inhibition in experiment [1] was -2% (inactive); in experiment [2] it was 3.2% (inactive); in experiment [4], 5.95% (inactive); in [9] it was -6.75% (inactive). In experiment [2], this molecule had a nuclei count of 164%. Besides, the z-score in [3] (setting [10]) came out at 0.355; in experiment [3] (setting [11]), 0.546; in experiment [3] (setting [12]), 0.697. Further, the values for the fluorescence slope in experiment [5] and in [7] were -0.278 (inactive) and 0.00564 (inactive), respectively. Moreover, the NADPH fluorescence slope in [6] was -2.8e-05 (inactive). In addition, the molecule was classed as inactive in experiment [8].

With `CCCCOc1ccc(C(=O)N2CCCC2C(=O)O)cc1` (centres undefined), in experiment [1], the cell count came to 675. For the same molecule, the inhibition is 2.7% (inactive) in experiment [1], 22.4% (inactive) in experiment [2], -13.3% (inactive) in [4] and 7.22% (inactive) in experiment [9]. In experiment [2], this molecule yielded a nuclei count of 146%. The z-score in [3] (setting [10]) turned out to be 0.371; in experiment [3] (setting [11]) it was 0.251; in experiment [3] (setting [12]) it was 0.422. Besides, the fluorescence slope in experiment [5] was -0.458 (inactive); in experiment [7], 0.00494 (inactive). Moreover, the NADPH fluorescence slope in experiment [6] was -4.7e-05 (inactive). In experiment [8], the molecule was called inactive.

Take `O=C(O)CSCC(=O)Nc1ccc(S(=O)(=O)N2CCCCC2)cc1`: the cell count in experiment [1] stood at 500. Moreover, the inhibition in [1] is -7.8% (inactive); in [2], -62% (inactive); in experiment [4], -3.95% (inactive); in [9], -4.71% (inactive). Moreover, the nuclei count in experiment [2] is 162%. Further, the z-score is 0.13 in [3] (setting [10]), -1.22 in experiment [3] (setting [11]) and 0.192 in [3] (setting [12]). The figures for the fluorescence slope in experiment [5] and in [7] were -0.424 (inactive) and 0.00479 (inactive), respectively. Further, in experiment [6], the NADPH fluorescence slope is -3.2e-05 (inactive). The result in experiment [8] was inactive.

Turning to `CCN(CC)CCNc1ncnc2c1[nH]c1ccc(OC)cc12`, in experiment [1], the cell count is 595. Besides, the inhibition in experiment [1] is -7.6% (inactive); in experiment [2], -67.9% (inactive); in experiment [4], 3.42% (inactive); in experiment [9] it was 6% (inactive). The molecule also had a nuclei count in experiment [2] of 150%. Moreover, the z-score in experiment [3] (setting [10]) was 1.23; in experiment [3] (setting [11]) it was -0.0798; in [3] (setting [12]), -1.12. For the same molecule, the fluorescence slope in [5] was -0.236 (inactive); in [7], 0.00672 (inactive). Moreover, the NADPH fluorescence slope in [6] was 1.1e-06 (inactive). For the same molecule, the outcome in [8] was inactive.

`CCCCC(=O)NC(Nc1ccc(C)cn1)(C(=O)OCC)C(F)(F)F` (centres undefined): in experiment [1], the cell count amounted to 651. Besides, the inhibition in experiment [1] is -16.3% (inactive); in experiment [2], -59% (inactive); in experiment [4] it was 1.63% (inactive); in experiment [9] it was -0.324% (inactive). The nuclei count in experiment [2] stood at 156%. Also, the z-score is 0.317 in [3] (setting [10]), -1.54 in [3] (setting [11]) and 1.99 in [3] (setting [12]). In addition, the fluorescence slope in experiment [5] is -0.481 (inactive); in experiment [7], 0.00419 (inactive). The NADPH fluorescence slope in experiment [6] was -4.4e-05 (inactive). Besides, in [8], the molecule was classed as inactive.

For the molecule `O=C(Nc1ccccc1)c1cc(N2CCOCC2)nc2ccccc12`, the cell count in [1] worked out at 667. The inhibition was -1.5% (inactive) in [1], -114% (inactive) in experiment [2], 6.51% (inactive) in [4] and -0.488% (inactive) in [9]. In experiment [2], this molecule yielded a nuclei count of 149%. Moreover, the z-score in [3] (setting [10]) is 1.08; in experiment [3] (setting [11]), 1.33; in experiment [3] (setting [12]), -0.63. For the same molecule, the results for the fluorescence slope in experiment [5] and in experiment [7] were -0.419 (inactive) and 0.00579 (inactive), respectively. Further, the NADPH fluorescence slope in experiment [6] was -6.8e-05 (inactive). Besides, the call in experiment [8] was inactive.

In the case of `Cn1c(=O)c2c(nc(NCc3ccco3)n2Cc2ccccc2Cl)n(C)c1=O`, the cell count in [1] turned out to be 502. For the same molecule, the inhibition was -4.4% (inactive) in experiment [1], -15.6% (inactive) in experiment [2], 12.8% (inactive) in [4] and -9.48% (inactive) in experiment [9]. This molecule also showed a nuclei count in experiment [2] of 92.2%. Also, the z-score was 0.653 in [3] (setting [10]), -0.74 in [3] (setting [11]) and 0.354 in experiment [3] (setting [12]). Further, the fluorescence slope in experiment [5] was -0.463 (inactive); in [7] it was 0.00464 (inactive). Besides, the NADPH fluorescence slope in [6] is -2.4e-05 (inactive). The call in experiment [8] was inactive.
